pKi: −log10 of the molar value. Activity calls are given as the source filed them. No cut-off for these calls is given here.
Tests used:
[1] = Inhibition of Trypanosoma cruzi carbonic anhydrase preincubated for 15 mins to 6 hrs by CO2 hydration stopped-flow assay
Method in brief: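 Recombinant TcCA prepared in-house. Stopped-flow CO2 hydration assay with 0.2 mM phenol red read at 557 nm, in 20 mM HEPES pH 7.5 with 20 mM Na2SO4, at 20 °C. CO2 1.7–17 mM. Initial rates taken over 10–100 s and uncatalyzed rates subtracted. Inhibitor diluted down to 0.01 nM and preincubated with enzyme 15 min at room temperature or 6 h at 4 °C. KI by nonlinear least squares, mean of ≥3 determinations.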

[2] = tested on: Trypanosoma cruzi; test: Antitrypanosomal activity against Trypanosoma cruzi epimastigotes at 64 to 256 uM by ELISA; format: functional, organism-based
Method in brief: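 Resazurin viability assay on log-phase T. cruzi epimastigotes (strains DM28 and Y). Cultures seeded 24 h at 28 °C, plated and incubated a further 48 h at 28 °C. Resazurin added, incubation 1–6 h, then dual-wavelength absorbance at 490 and 595 nm with background subtracted. Compounds tested at 256, 128 and 64 μM. Benznidazole as reference. Three experiments, each in triplicate.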

[3] = biological target: Carbonic anhydrase 1 (Homo sapiens, UniProt P00915); test: Inhibition of human carbonic anhydrase 1 preincubated for 15 mins to 6 hrs by CO2 hydration stopped-flow assay
Sequence of Carbonic anhydrase 1 (P00915 whole entry): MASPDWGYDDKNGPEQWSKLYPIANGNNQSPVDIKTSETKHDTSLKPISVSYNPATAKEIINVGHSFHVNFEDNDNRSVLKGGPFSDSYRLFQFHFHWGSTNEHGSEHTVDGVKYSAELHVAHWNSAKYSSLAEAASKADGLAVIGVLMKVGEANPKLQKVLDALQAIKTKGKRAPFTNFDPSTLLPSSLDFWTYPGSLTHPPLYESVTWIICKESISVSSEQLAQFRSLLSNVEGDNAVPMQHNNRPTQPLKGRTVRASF

[4] = biological target: Carbonic anhydrase 2 (Homo sapiens, UniProt P00918); test: Inhibition of human carbonic anhydrase 2 preincubated for 15 mins to 6 hrs by CO2 hydration stopped-flow assay

Compound | pKi [1] | further results
NS(=O)(=O)c1ccc(NC(=O)Cc2ccc(F)cc2)c(F)c1 | 8.08 | –
NS(=O)(=O)c1ccc(NC(=O)Cc2ccc(F)cc2)cc1 | 8.07 | –
NS(=O)(=O)c1ccc(CCNC(=O)Cc2ccccc2Br)cc1 | 8.48 | Activity [2]: inactive
COc1ccc(CC(=O)NCCc2ccc(S(N)(=O)=O)cc2)cc1 | 8.12 | pKi [3]: 8.43; pKi [4]: 9.09
COc1ccc(CC(=O)Nc2ccc(S(N)(=O)=O)cc2Br)cc1 | 8.14 | –
NS(=O)(=O)c1ccc(NC(=O)Cc2ccccc2Br)c(Cl)c1 | 8.11 | –
NS(=O)(=O)c1ccc(NC(=O)Cc2ccccc2Br)c(F)c1 | 8.80 | Activity [2]: inactive
NS(=O)(=O)c1nnc(NC(=O)Cc2ccc(Cl)cc2)s1 | 9.02 | Activity [2]: inactive
NS(=O)(=O)c1ccc(CNC(=O)Cc2ccc(F)cc2)cc1 | 8.43 | –
COc1ccc(CC(=O)Nc2nnc(S(N)(=O)=O)s2)cc1 | 9.29 | Activity [2]: inactive
COc1ccc(CC(=O)Nc2ccc(S(N)(=O)=O)cc2)cc1 | 8.10 | –
NS(=O)(=O)c1ccc(NC(=O)Cc2ccc(Cl)cc2)cc1 | 8.57 | –
NS(=O)(=O)c1ccc(NC(=O)Cc2ccccc2Br)cc1 | 8.05 | –
NS(=O)(=O)c1ccc(NC(=O)Cc2ccccc2Br)c(Br)c1 | 7.96 | –
NS(=O)(=O)c1ccc(CNC(=O)Cc2ccc(Cl)cc2)cc1 | 7.90 | –
NS(=O)(=O)c1ccc(CNC(=O)Cc2ccccc2Br)cc1 | 8.05 | –
COc1ccc(CC(=O)Nc2ccc(S(N)(=O)=O)cc2Cl)cc1 | 8.10 | –
NS(=O)(=O)c1ccc(NC(=O)Cc2ccc(F)cc2)c(Cl)c1 | 8.15 | –
NS(=O)(=O)c1nnc(NC(=O)Cc2ccccc2Br)s1 | 9.08 | –
COc1ccc(CC(=O)NCc2ccc(S(N)(=O)=O)cc2)cc1 | 8.13 | –
NS(=O)(=O)c1ccc(NC(=O)Cc2ccc(F)cc2)c(Br)c1 | 8.05 | –
NS(=O)(=O)c1nnc(NC(=O)Cc2ccc(F)cc2)s1 | 8.12 | –
NS(=O)(=O)c1ccc(NC(=O)Cc2ccc(Cl)cc2)c(Br)c1 | 8.15 | –
NS(=O)(=O)c1ccc(CCNC(=O)Cc2ccc(F)cc2)cc1 | 8.04 | –
NS(=O)(=O)c1ccc(NC(=O)Cc2ccc(Cl)cc2)c(F)c1 | 8.92 | Activity [2]: inactive
NS(=O)(=O)c1ccc(CCNC(=O)Cc2ccc(Cl)cc2)cc1 | 7.93 | pKi [3]: 8.01; pKi [4]: 8.19
COc1ccc(CC(=O)Nc2ccc(S(N)(=O)=O)cc2F)cc1 | 8.39 | –
NS(=O)(=O)c1ccc(NC(=O)Cc2ccc(Cl)cc2)c(Cl)c1 | 8.11 | –
